What was measured:
[1] = Therapeutic index, ratio of CC50 for human MT2 cells to EC50 for HIV1 3B; assay type: cell-based; conditions: read-out: Ratio CC50/EC50
Procedure, shortened: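 MT-2 cells at 1×10^5 cells/mL, HIV-III_B or mock infection at MOI 0.1, 5 days with graded compound, triplicate; MTT read-out at 595 nm. Index computed as CC50 (mock-infected cells) over EC50 (viral replication), both from dose-response curves.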

MT2 [2] = test: Cytotoxicity against mock-infected human MT2 cells after 5 days by MTT assay; assay type: cell-based; conditions: mt2, 120 h
Procedure, shortened: (§1)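 Infected (Y181C, MOI 0.1) or mock-infected MT-2 cells at 1×10^5 cells/mL exposed 5 days to graded compound concentrations in RPMI 1640/10% dFBS/kanamycin, triplicate. Viability by MTT (5 h), acidified isopropanol lysis, absorbance 595 nm. CC50 read from triplicate-mean dose-response curves as concentration reducing viable cells by 50%.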

[3] = system: Human immunodeficiency virus 1; test: Antiviral activity against wild-type HIV1 3B infected in human MT2 cells assessed as inhibition of viral replication after 5 days by MTT assay; conditions: Human immunodeficiency virus 1, 3B, MT2, 120 h
[4] = target: Human immunodeficiency virus type 1 reverse transcriptase (Human immunodeficiency virus 1, UniProt Q72547); test: Inhibition of HIV1 3B reverse transcriptase
Procedure, shortened: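 Steady-state single-nucleotide incorporation: 6 nM RT (active-site titrated) pre-incubated at least 15 min with 1 μM 5'-radiolabeled primer/template, then at least 15 min on ice with inhibitor (DMSO under 2%, DMSO-only control). Started with 5 μM dTTP and 10 mM MgCl2 (final), 15 min at 37 °C, EDTA quench. Products resolved on 20% denaturing PAGE; hyperbolic fit gives IC50.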

[5] = system: Human immunodeficiency virus 1; test: Antiviral activity against nevirapine-resistant HIV1 with reverse transcriptase Y181C mutation in human MT2 cells assessed as inhibition of viral replication after 5 days by MTT assay; assay type: functional, organism-based; conditions: Human immunodeficiency virus 1, MT2, 120 h
Procedure, shortened: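 MT-2 cells at 1×10^5 cells/mL infected at MOI 0.1 (wild-type HIV-III_B or Y181C mutant), cultured 5 days in RPMI 1640 with 10% dFBS and kanamycin across a range of compound concentrations, triplicate wells. MTT added for 5 h, cells lysed with acidified isopropanol, A595 read. EC50 taken from dose-response curves of triplicate means as concentration inhibiting viral replication by 50%.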

[6] = Therapeutic index, ratio of CC50 for HIV1 Y181C mutant infected human MT2 cells to EC50 for HIV1 with reverse transcriptase Y181C mutation; assay type: cell-based; conditions: read-out: Ratio CC50/EC50
Procedure, shortened: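 MT-2 cells (1×10^5 cells/mL), infected with Y181C mutant HIV-1 at MOI 0.1 or mock-infected, were cultured 5 days in RPMI 1640 with 10% dFBS and kanamycin at varying compound concentrations, in triplicate. MTT was added for 5 h, cells were lysed with acidified isopropanol, and A595 was read. EC50 (50% inhibition of viral replication) and CC50 (50% loss of viable cells) came from averaged dose-response curves.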

MT2 [7] = test: Cytotoxicity against HIV1 Y181C mutant infected human MT2 cells after 5 days by MTT assay; assay type: cell-based; conditions: mt2, 120 h; procedure, shortened: as §1

Compound	selectivity ratio [1]	CC50 (MT2 [2])	EC50 [3]	IC50 [4]	EC50 [5]	selectivity ratio [6]	CC50 (MT2 [7])
CCCOc1ccc(OC)cc1CCNC(=S)Nc1ccc(Br)cn1	1	100 nM	95 nM				
COC(=O)COc1ccc(OC)cc1CCNC(=S)Nc1ccc(Br)cn1	4	48000 nM	12000 nM	100 nM			
COc1ccc(OCCCO)c(CCNC(=S)Nc2ccc(Br)cn2)c1	94	8500 nM	98 nM	24 nM			
CC#CCOc1ccc(OC)cc1CCNC(=S)Nc1ccc(Br)cn1	74	20000 nM	270 nM				
COc1ccc(OC)c(CCNC(=S)Nc2ccc(Br)cn2)c1	21	1000 nM	48 nM	28 nM	1200 nM	15	18000 nM
C#CCOc1ccc(OC)cc1CCNC(=S)Nc1ccc(Br)cn1	2	100 nM	52 nM				
C#CCOCCOCCOc1ccc(OC)cc1CCNC(=S)Nc1ccc(Br)cn1	17	6800 nM	390 nM				
COc1ccc(OCCOCc2ccccc2)c(CCNC(=S)Nc2ccc(Br)cn2)c1	3	5800 nM	2000 nM				
COc1ccc(OCc2ccccc2)c(CCNC(=S)Nc2ccc(Br)cn2)c1	18	4000 nM	220 nM				
C=CCOc1ccc(OC)cc1CCNC(=S)Nc1ccc(Br)cn1	55	11000 nM	200 nM				
COc1ccc(OCCO)c(CCNC(=S)Nc2ccc(Br)cn2)c1	83	1000 nM	12 nM	19 nM			
C#CCCCOc1ccc(OC)cc1CCNC(=S)Nc1ccc(Br)cn1	40	10000 nM	250 nM	27 nM			
C#CCOCCOc1ccc(OC)cc1CCNC(=S)Nc1ccc(Br)cn1		9500 nM	95 nM	41 nM			
COc1ccc(OCC#N)c(CCNC(=S)Nc2ccc(Br)cn2)c1	46	5500 nM	120 nM				
COc1ccc(OCCCC#N)c(CCNC(=S)Nc2ccc(Br)cn2)c1	76	3800 nM	50 nM				
C#CCCOc1ccc(OC)cc1CCNC(=S)Nc1ccc(Br)cn1	38	1000 nM	26 nM	3.8 nM	< 200 nM	> 20	4000 nM

From ChEMBL document CHEMBL1152198, “C-2-aryl O-substituted HI-236 derivatives as non-nucleoside HIV-1 reverse-transcriptase inhibitors” (Bioorg Med Chem, 2008)
